Here are results for 97 compounds from ChEMBL document CHEMBL4513216, “Probing the Open Global Health Chemical Diversity Library for Multistage-Active Starting Points for Next-Generation Antimalarials” (ACS Infect Dis, 2020).

The nature of the data set: Toxicity liver stage against HepG2, at 10uM. The arrangement: test concentration 10 uM, cell line HepG2-A16-CD81EGFP. Type of data set: cell-based. As to conditions: human, HepG2-A16-CD81EGFP cells; read-out: INHIBITION
Summed up:
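Uninfected HepG2-A16-CD81EGFP cells, 3 × 10^3 per well, 1536-well, plated on prespotted compound at 10 μM final, parasite-free screening media added to match infected plates; puromycin 10 μM positive, DMSO 0.5% negative; run in parallel with 48 h PbLuc assay at 37 °C, 5% CO2; viability by CellTiter-Glo luminescence, normalized to controls.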
As for `Cc1nc(C(C)N(C)Cc2nc(CCC(C)C)no2)c(C)s1` (configuration not stated), the cytotoxicity at 10 µM is -4.76%.

Take `COCC(=O)N1CCC2(CC1)CC(=O)N(Cc1ccc(Cl)cc1)C2`: the cytotoxicity at 10 µM is 0.96%.

For the compound `COc1ccc(CN2CCN(C(C)c3nc(C4CC4)no3)CC2)cc1` (configuration not stated), the cytotoxicity at 10 µM is 4.31%. The result for `CC(NCc1cc(O)c2cccc(F)c2n1)c1ccc(S(C)(=O)=O)cc1` (configuration not stated) reads 4.03%; that for `COc1ccc(C(C)N2CCC(OC)CC2)cc1Cl` (configuration not stated), -53.2%; that for `O=C(NCc1cc(-c2ccccc2)no1)NCC1CCCO1` (configuration not stated), -3.01%.

Turning to `Cc1c(Cn2cc(Cl)c(N)n2)cnn1C`, the cytotoxicity at 10 µM is -5.18%. Under `O=C(CC1CCCCC1)N1CCC(O)(C(F)(F)F)C1` (configuration not stated) stands -6.58%. The result for `CC(C)Cn1cnc(S(=O)(=O)NCCc2nnc3ccccn23)c1` reads 6.48%; that for `Cc1ccc(C(=O)NC2CCN(Cc3cccc4c3OCCO4)CC2)s1`, -4.8%; that for `COc1ccc(NC(=O)NC(C)Cn2cccn2)cn1` (configuration not stated), -5.72%. For the compound `O=C(Cc1ccccc1)N1CCC2(CC(=O)N(c3cccc(F)c3)C2)C1` (configuration not stated), the cytotoxicity at 10 µM was -0.557%. Under `O=C(c1ncoc1C1CC1)N1CCN(CCOc2ccccc2)CC1` stands -6.93%; under `CC(C(=O)N1CCCC1)S(=O)(=O)Cc1noc(C(C)(C)C)n1` (configuration not stated), -1.1%; under `CN1C(=O)[C@@H]2CC[C@H]1CN(S(=O)(=O)c1ccc(Cl)cc1Cl)C2`, 1.47%. Turning to `Cc1c(C(=O)NCC(C)(C)S(C)(=O)=O)cccc1-c1ccccn1`, the cytotoxicity at 10 µM was 2.07%. The result for `CC1CN(C)CCN1C(=O)c1ccn(-c2ccc(F)cc2)n1` (configuration not stated) reads -5.3%; that for `Cc1cccc2c1cnn2CCCNC(=O)C(C)C`, -2.12%. The result for `CS(=O)(=O)N1CCN(c2cc(-n3cccc3)ncn2)CC1` reads 4.65%; that for `Cc1c(Cl)c(C(=O)NCc2ccc(F)cc2)nn1C`, -2.26%; that for `COCCCNC(=O)CN(C)C(=O)CN(C)c1ccc(C#N)cn1`, -6.08%.

Take `Cc1c[nH]c(CN2CCOC(c3ccc(Cl)cc3)C2)c(C)c1=O` (configuration not stated): the cytotoxicity at 10 µM worked out at 13.4%. For the compound `Cc1ccc(CN2C[C@H](O)C[C@H]2c2nc(-c3ccc(F)cc3)no2)cc1`, the cytotoxicity at 10 µM was -0.456%. `Cc1ccc(-n2cc(CN3CCN(C)[C@@H]4CS(=O)(=O)C[C@@H]43)cn2)cc1`: the cytotoxicity at 10 µM is -8.67%. The result for `Cc1ccc(CNC(=O)CN2C=Nc3ccccc3S2(=O)=O)s1` reads 0.347%; that for `CCOC(C)C(=O)NS(=O)(=O)c1cccc2cc(C)cnc12` (configuration not stated), -3.14%; that for `CC(C)CNC(=O)CNc1c(NCc2ccco2)c(=O)c1=O`, -0.817%. The result for `C=c1ccoc1=C1NN=C(CNCCn2cccn2)O1` reads -5.02%. Regarding `COc1ccccc1OCCCn1c(C)c(C)oc1=O`, the cytotoxicity at 10 µM came out at 0.129%. On to `CC(C)NC(=O)Nc1ccc(CS(C)(=O)=O)cc1`, for which the cytotoxicity at 10 µM is 1.69%. As for `O=C1[C@H]2CN(Cc3ccccc3)C[C@H]2CN1CCN1CCCC1`, the cytotoxicity at 10 µM was -3.84%. The result for `O=C(c1cnns1)N1CCN(Cc2ccc(F)cc2Cl)CC1` reads -127%; that for `O=C(Cn1cc(Cl)cn1)NCCN1CCC(O)(c2ccc(F)cc2)CC1`, 3.41%.

For `O=C(Cc1c[nH]c2ncccc12)NCC(O)c1ccccc1F` (configuration not stated), the cytotoxicity at 10 µM is -3.43%. Consider `CN(Cc1cncnc1)Cc1cn2c(n1)CN(C1CCOC1)CC2` (configuration not stated), for which the cytotoxicity at 10 µM was -9.36%. The result for `CC(C)N(C(=O)N1CCn2cncc2C1)C(C)C` reads -12.3%; that for `CC(Nc1cnn(C)c(=O)c1Cl)c1ccc(F)cc1` (configuration not stated), 20.7%. Under `O=C(NCCN1CCOCC1)c1cc(-c2ccc3c(c2)CCO3)n[nH]1` stands -2.95%. Under `CC1CN(c2ncnc3cccc(F)c23)CCO1` (configuration not stated) stands 16.1%. Consider `CC(NCCN1CCN(C(=O)C2CCCC2)CC1)c1nccs1` (configuration not stated), for which the cytotoxicity at 10 µM was -0.513%.

As for `CCCn1ccc2cc(NC(=O)CC3CCCO3)ccc21` (configuration not stated), the cytotoxicity at 10 µM was -3.45%. Consider `c1cnc(N2CCCn3c(nnc3Cn3cccn3)C2)nc1`, for which the cytotoxicity at 10 µM was -1.58%. Under `O=C(CNC(=O)N1CCc2c([nH]c3ccc(Cl)cc23)C1)NC1CCCC1` stands -2.91%. For the compound `CN(Cc1noc(C2CC2)n1)C1CCN(Cc2ncc[nH]2)C1` (configuration not stated), the cytotoxicity at 10 µM is -1.87%. `Cc1nn(-c2ccccc2)nc1C(=O)N1CCCC(n2cccn2)C1` (configuration not stated): the cytotoxicity at 10 µM is -9.53%.

With `CNS(=O)(=O)c1cccc(C(C)NCc2ccncc2)c1` (configuration not stated), the cytotoxicity at 10 µM is -2.53%. The result for `CC(CNC(=O)c1cnc[nH]1)Oc1ccccc1Br` (configuration not stated) reads 2.74%; that for `CCS(=O)(=O)CCSc1ccc(Cl)cc1`, -1.13%.

Turning to `CC(C)CNC(=O)c1nnsc1-c1ccccc1`, the cytotoxicity at 10 µM was 10.3%. For `OCCc1cc(C2CCCN2c2ncccn2)n[nH]1` (configuration not stated), the cytotoxicity at 10 µM amounted to 5.56%. The result for `NC(=O)c1ccc(OCC(=O)N2CCCC(n3cccn3)C2)cc1` (configuration not stated) reads 1.3%; that for `Cc1cc(C)n(C2CCN(S(=O)(=O)N3CCC(C)CC3)CC2)n1`, 6.36%; that for `COc1cc(N2C[C@H](C(=O)NC3CC3)[C@@H]3CCO[C@@H]3C2)ncn1`, -5.47%. The result for `COCC1CCN(S(=O)(=O)N2C[C@H](c3ccccc3)[C@@H](N)C2)CC1` reads 1.12%; that for `NS(=O)(=O)c1cccnc1NCc1ccco1`, -8.21%. Under `O=C1NCCCc2[nH]c(C3CCN(C(=O)C4CC4)CC3)nc21` stands -3.46%; under `N#CC(NC(=O)CCCOc1cccnc1)c1ccc(F)cc1F` (configuration not stated), 8.23%; under `CN(Cc1cccc(C(=O)Nc2ccnn2C)c1)CC1(C)COC1`, -5.84%. With `O=C1NCCN1C1CCN(CC(O)c2ccccc2F)CC1` (configuration not stated), the cytotoxicity at 10 µM was -0.535%. As to `Cc1nc(N)c2ccc(C3CCCN3)nc2n1` (configuration not stated), the cytotoxicity at 10 µM was 3.67%. The result for `O=C(c1ccoc1)N1CCc2c(COCc3ccncc3)cncc2C1` reads 8.1%; that for `Cc1n[nH]c(C)c1NC(=O)Nc1cccnc1N1CCCC1`, -14%; that for `O=C(CC1COCCN1)N1CCC2(CCc3ccccc32)CC1` (configuration not stated), -148%. The result for `Cc1cccc2c1cnn2CCCNC(=O)c1ccnn1C` reads 13.4%. Under `O=C(Cc1ccccn1)N1CCC2(CC1)[C@H](O)C[C@@H]2O` stands -2.34%; under `CC(=O)c1c(O)n(C)c2ccc(C)cc12`, 8.58%; under `CCc1cnc(NCCSc2cnn[nH]2)nc1`, -10.4%. Consider `O=S(=O)(N1CCCC1)N(Cc1ccccc1)CC1CCCO1` (configuration not stated), for which the cytotoxicity at 10 µM is -0.966%. Under `COCCCN(C)C(=O)c1cccc(Nc2cnccn2)c1` stands -8.43%; under `CCCNC(=O)COc1ccc(C)cn1`, -14.5%. Consider `COCCN1CCO[C@@H]2CN(S(=O)(=O)c3cccnc3)C[C@@H]2C1`, for which the cytotoxicity at 10 µM was 16.3%. Under `CN(C)S(=O)(=O)N1CCC(c2ccncn2)CC1` stands -20.5%; under `CS(=O)(=O)N1CCN(Cc2cccs2)CC(C(N)=O)C1` (configuration not stated), 18%. The result for `C[S+]([O-])CCCNC(=O)c1cc(Br)c2c(c1)OCCO2` (configuration not stated) reads 16.9%; that for `Cc1cc(C)n(CC2CCCCN2C(=O)c2ccc3[nH]nnc3c2)n1` (configuration not stated), 2.52%. Under `O=C(Nc1ccc(-n2cncn2)c(F)c1)C1CCN(C(=O)C2CC2)CC1` stands -2.83%; under `CN(Cc1nccn1C)C1CCN(CCc2ccccn2)CC1`, -8.78%.

As to `CCC(CC)(CNC(=O)OC(C)(C)C)NC(=O)C1CC1`, the cytotoxicity at 10 µM is -0.708%. For `O=C(NCc1cccs1)c1nc2c(o1)CN(C(=O)c1cccnc1)C2`, the cytotoxicity at 10 µM is -6.04%. Under `O=C(O)c1ccc(S(=O)(=O)Nc2ccccc2CC(F)(F)F)c(F)c1` stands 6.02%; under `CCOC(=O)N1CCN(C(=O)c2snnc2-c2ccc(OC)cc2)CC1`, 3.56%; under `CO[C@@H]1CCN(Cc2ccoc2)[C@@H]2CN(Cc3ccco3)C[C@@H]21`, 8.1%. For the compound `Cc1cc(NCC(=O)N(C)C)c(C(N)=O)cc1F`, the cytotoxicity at 10 µM is -2.64%. Under `Cc1cc(N2CCC(N(C)C(=O)c3sccc3C)CC2)nc(C)n1` stands 25.9%; under `COC(C)(C)CC(C)NCc1nncn1C1CCCCC1` (configuration not stated), -2.87%. Under `CS(=O)(=O)N1CCC(c2nc3ccc(-c4cccc(F)c4)cn3n2)CC1` stands 22.6%. The result for `Cc1ccc(N2N=C(C(=O)NCC3CC3)S(=O)(=O)c3cccnc32)cc1` reads 6.72%. As to `Cc1cc(CNC(=O)COc2ccccc2F)c(C)o1`, the cytotoxicity at 10 µM is -2.33%.

With `N#Cc1ccc(CNC(=O)NC2CCN(CC(F)F)CC2)cc1`, the cytotoxicity at 10 µM is -6.96%. For the compound `COc1cccc(CN2CCC(c3nccn3C(C)C)CC2)c1`, the cytotoxicity at 10 µM was -8.37%. Under `c1ccc(-c2nccc(CNCC3CCCN3c3cccnn3)n2)cc1` (configuration not stated) stands -1.17%; under `Cn1cc(-c2cnc(N3CCOCC3)nc2)cc1C(=O)NC1CC1`, -80.4%. Under `CC(NC(=O)N(C)Cc1ccc2c(c1)OCO2)c1nncn1C` (configuration not stated) stands -1.31%; under `O=S(=O)(NCc1cc2n(n1)CCNC2)c1ccc(OC(F)(F)F)cc1`, 11.5%; under `CCN(Cc1cscn1)CC1(C)Cc2c(N)nc(N)nc2O1` (configuration not stated), 3.35%.

Regarding `Cn1cc(CN2C[C@@H]3COC[C@H](C(=O)Nc4cccnc4)[C@@H]3C2)cn1`, the cytotoxicity at 10 µM is 9.34%.

For `Cc1cnc(N2CCCC3(COCCN(c4nccs4)C3)C2)nc1` (configuration not stated), the cytotoxicity at 10 µM is -112%.
